Converted amounts (≈) assume the structure as drawn. The source made the active and inactive calls.
Experiments:
P388 [1] = assay: Antitumor activity against mouse P388 cells allografted in PS mouse assessed as median survival time at 50 ug/kg relative to control; assay type: functional
Summary of the method: (§1)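 P388 leukemia (PS) in mice, six mice started per dose group. Read-out is T/C: median survival time of the treated group divided by that of the untreated control group, expressed as a percent. The NIH protocol counts a compound as active when T/C > 125%.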

P388 [2] = assay: Antitumor activity against mouse P388 cells allografted in PS mouse assessed as median survival time at 1.6 ug/kg relative to control; assay type: functional; summary of the method: as §1
Mus musculus [3] = assay: Toxicity in PS mouse allografted with mouse P388 cells assessed as survival at 3.1 ug/kg after 4 days; assay type: organism-based; conditions: in vivo, 0.0031 mg/kg, 96 h
Summary of the method: (§2)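 PS (P388) leukemic mice, six started per dose group. Toxicity scored as survivors on the toxicity day over the number of mice started. The toxicity day is normally 4 days after the first injection.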

P388 [4] = assay: Antitumor activity against mouse P388 cells allografted in PS mouse assessed as median survival time at 25 ug/kg relative to control; assay type: functional; summary of the method: as §1
Mus musculus [5] = assay: Toxicity in PS mouse allografted with mouse P388 cells assessed as change in body weight at 12.5 ug/kg relative to control; assay type: organism-based; conditions: in vivo, 0.0125 mg/kg
Summary of the method: (§3)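 P388 (PS) leukemia in mice, 6 mice per dose group. Weight change is the difference in grams between treated and control animals. Survivors are recorded on toxicity day, normally 4 days after the first injection.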

Paracentrotus lividus = assay: Antimitotic activity against sea urchin eggs assessed as drug level causing inhibition of mitosis; assay type: functional; conditions: Egg
Mus musculus [6] = assay: Toxicity in PS mouse allografted with mouse P388 cells assessed as change in body weight at 50 ug/kg relative to control; assay type: organism-based; conditions: in vivo, 0.05 mg/kg; summary of the method: as §3
Mus musculus [7] = assay: Toxicity in PS mouse allografted with mouse P388 cells assessed as change in body weight at 0.2 ug/kg relative to control; assay type: organism-based; conditions: in vivo, 0.0002 mg/kg
Summary of the method: (§4)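 PS (P388 leukemia) mice, six per dose group. Toxicity read as the difference in grams between the weights of treated and control animals.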

P388 [8] = assay: Antitumor activity against mouse P388 cells allografted in PS mouse assessed as median survival time at 12.5 ug/kg relative to control; assay type: functional; summary of the method: as §1
Mus musculus [9] = assay: Toxicity in PS mouse allografted with mouse P388 cells assessed as survival at 12.5 ug/kg after 4 days; assay type: organism-based; conditions: in vivo, 0.0125 mg/kg, 96 h; summary of the method: as §2
Mus musculus [10] = assay: Toxicity in PS mouse allografted with mouse P388 cells assessed as survival at 0.4 ug/kg after 4 days; assay type: organism-based; conditions: in vivo, 0.0004 mg/kg, 96 h; summary of the method: as §2
P388 [11] = assay: Antitumor activity against mouse P388 cells allografted in PS mouse assessed as median survival time at 6.2 ug/kg relative to control; assay type: functional; summary of the method: as §1
Mus musculus [12] = assay: Toxicity in PS mouse allografted with mouse P388 cells assessed as change in body weight at 6.2 ug/kg relative to control; assay type: organism-based; conditions: in vivo, 0.0062 mg/kg; summary of the method: as §3
Mus musculus [13] = assay: Toxicity in PS mouse allografted with mouse P388 cells assessed as change in body weight at 0.8 ug/kg relative to control; assay type: organism-based; conditions: in vivo, 0.0008 mg/kg; summary of the method: as §4
P388 [14] = assay: Antitumor activity against mouse P388 cells allografted in PS mouse assessed as median survival time at 0.8 ug/kg relative to control; assay type: functional; summary of the method: as §1
Mus musculus [15] = assay: Toxicity in PS mouse allografted with mouse P388 cells assessed as survival at 0.2 ug/kg after 4 days; assay type: organism-based; conditions: in vivo, 0.0002 mg/kg, 96 h; summary of the method: as §2
Mus musculus [16] = assay: Toxicity in PS mouse allografted with mouse P388 cells assessed as survival at 50 ug/kg after 4 days; assay type: organism-based; conditions: in vivo, 0.05 mg/kg, 96 h; summary of the method: as §2
Mus musculus [17] = assay: Toxicity in PS mouse allografted with mouse P388 cells assessed as survival at 1.6 ug/kg after 4 days; assay type: organism-based; conditions: in vivo, 0.0016 mg/kg, 96 h; summary of the method: as §2
Mus musculus [18] = assay: Toxicity in PS mouse allografted with mouse P388 cells assessed as survival at 6.2 ug/kg after 4 days; assay type: organism-based; conditions: in vivo, 0.0062 mg/kg, 96 h; summary of the method: as §2
P388 [19] = assay: Antitumor activity against mouse P388 cells allografted in PS mouse assessed as median survival time at 3.1 ug/kg relative to control; assay type: functional; summary of the method: as §1
P388 [20] = assay: Antitumor activity against mouse P388 cells allografted in PS mouse assessed as median survival time at 0.4 ug/kg relative to control; assay type: functional; summary of the method: as §1
Mus musculus [21] = assay: Toxicity in PS mouse allografted with mouse P388 cells assessed as survival at 0.1 ug/kg after 4 days; assay type: organism-based; conditions: in vivo, 0.0001 mg/kg, 96 h; summary of the method: as §2
P388 [22] = assay: Antitumor activity against mouse P388 cells allografted in PS mouse assessed as median survival time at 0.2 ug/kg relative to control; assay type: functional; summary of the method: as §1
Mus musculus [23] = assay: Toxicity in PS mouse allografted with mouse P388 cells assessed as change in body weight at 25 ug/kg relative to control; assay type: organism-based; conditions: in vivo, 0.025 mg/kg; summary of the method: as §3
P388 [24] = assay: Antitumor activity against mouse P388 cells allografted in PS mouse assessed as median survival time at 0.1 ug/kg relative to control; assay type: functional; summary of the method: as §1
Mus musculus [25] = assay: Toxicity in PS mouse allografted with mouse P388 cells assessed as change in body weight at 0.1 ug/kg relative to control; assay type: organism-based; conditions: in vivo, 0.0001 mg/kg; summary of the method: as §4
Tubulin (Homo sapiens) = Tubulin (Homo sapiens) (UniProt P68371+Q9H4B7+P0DPH7+P68366+Q13509+Q71U36+P04350+Q3ZCM7+P07437+P68363+Q9BQE3+Q6PEY2+Q13885+Q9BVA1+Q9BUF5); assay: Inhibition of brain tubulin polymerization (unknown origin) at 37 degC by spectrophotometry
Mus musculus [26] = assay: Toxicity in PS mouse allografted with mouse P388 cells assessed as change in body weight at 0.4 ug/kg relative to control; assay type: organism-based; conditions: in vivo, 0.0004 mg/kg; summary of the method: as §4
Mus musculus [27] = assay: Toxicity in PS mouse allografted with mouse P388 cells assessed as change in body weight at 3.1 ug/kg relative to control; assay type: organism-based; conditions: in vivo, 0.0031 mg/kg; summary of the method: as §3
Mus musculus [28] = assay: Toxicity in PS mouse allografted with mouse P388 cells assessed as survival at 0.8 ug/kg after 4 days; assay type: organism-based; conditions: in vivo, 0.0008 mg/kg, 96 h; summary of the method: as §2
Mus musculus [29] = assay: Toxicity in PS mouse allografted with mouse P388 cells assessed as survival at 25 ug/kg after 4 days; assay type: organism-based; conditions: in vivo, 0.025 mg/kg, 96 h; summary of the method: as §2
Mus musculus [30] = assay: Toxicity in PS mouse allografted with mouse P388 cells assessed as change in body weight at 1.6 ug/kg relative to control; assay type: organism-based; conditions: in vivo, 0.0016 mg/kg; summary of the method: as §3
KB = assay: Cytotoxicity against human KB cells; assay type: functional; conditions: read-out: ED50 (the source's name)

| SMILES | T/C (P388 [1]) [%] | T/C (P388 [2]) [%] | Activity (Mus musculus [3]) | T/C (P388 [4]) [%] | Activity (Mus musculus [5]) [g] | Activity (Paracentrotus lividus) | Activity (Mus musculus [6]) [g] | Activity (Mus musculus [7]) [g] | T/C (P388 [8]) [%] | Activity (Mus musculus [9]) | Activity (Mus musculus [10]) | T/C (P388 [11]) [%] | Activity (Mus musculus [12]) [g] | Activity (Mus musculus [13]) [g] | T/C (P388 [14]) [%] | Activity (Mus musculus [15]) | Activity (Mus musculus [16]) | Activity (Mus musculus [17]) | Activity (Mus musculus [18]) | T/C (P388 [19]) [%] | also measured |
| --- | --- | --- | --- | --- | --- | --- | --- | --- | --- | --- | --- | --- | --- | --- | --- | --- | --- | --- | --- | --- | --- |
| CCC(=O)N(C)[C@@H](C)C(=O)O[C@H]1CC(=O)N(C)c2cc(cc(OC)c2Cl)C/C(C)=C/C=C/[C@@H](OC)[C@@]2(O)C[C@H](OC(=O)N2)[C@@H](C)[C@@H]2O[C@@]12C | <80 | 154 | Non-toxic | <80 | -1.3 | 1 ×10⁻⁸ mol/L | -1.2 | -1.1 | 104 | Non-toxic | Non-toxic | 125 | -2.1 | -1.1 | 145 | Non-toxic | Toxic | Non-toxic | Non-toxic | 150 | T/C (P388 [20]): 137%; Activity (Mus musculus [21]): Non-toxic; T/C (P388 [22]): 120%; Activity (Mus musculus [23]): -2.2 g; T/C (P388 [24]): 137%; Activity (Mus musculus [25]): -1.1 g; inhibition (Tubulin (Homo sapiens)): Active; Activity (Mus musculus [26]): -0.8 g; Activity (Mus musculus [27]): -0.6 g; Activity (Mus musculus [28]): Non-toxic; Activity (Mus musculus [29]): Non-toxic; Activity (Mus musculus [30]): -1.2 g |
| COc1cc2cc(c1Cl)N(C)C(=O)C[C@H](OC(=O)C(C)C)[C@]1(C)O[C@H]1[C@H](C)[C@@H]1C[C@@](O)(NC(=O)O1)[C@H](OC)/C=C/C=C(\C)C2OC(C)=O (stereo partly drawn) | <80 | 162 | Non-toxic | 170 | -0.8 | 1 ×10⁻⁷ mol/L | -1 | -1.3 | 179 | Non-toxic | Non-toxic | 166 | -0.9 | -1 | 137 | Non-toxic | Non-toxic | Non-toxic | Non-toxic | 150 | EC50 (KB): 0.0015 ng/mL (≈ 0.00216 nM); T/C (P388 [20]): 133%; Activity (Mus musculus [21]): Non-toxic; T/C (P388 [22]): 125%; Activity (Mus musculus [23]): -0.9 g; T/C (P388 [24]): 125%; Activity (Mus musculus [25]): -0.5 g; inhibition (Tubulin (Homo sapiens)): Active; Activity (Mus musculus [26]): -0.6 g; Activity (Mus musculus [27]): -0.4 g; Activity (Mus musculus [28]): Non-toxic; Activity (Mus musculus [29]): Non-toxic; Activity (Mus musculus [30]): -0.7 g |
| COc1cc2cc(c1Cl)N(C)C(=O)C[C@H](OC(=O)[C@H](C)N(C)C(=O)C(C)C)[C@]1(C)O[C@H]1[C@H](C)[C@@H]1C[C@@](O)(NC(=O)O1)[C@H](OC)/C=C/C=C(\C)C2 | <80 | 155 | Non-toxic | <80 | 0.1 | 1 nM | 0.1 | 0.1 | 120 | Non-toxic | Non-toxic | 155 | -1.3 | 0.1 | 190 | Non-toxic | Toxic | Non-toxic | Non-toxic | 145 | EC50 (KB): 0.0036 ng/mL (≈ 0.005 nM); T/C (P388 [20]): 155%; Activity (Mus musculus [21]): Non-toxic; T/C (P388 [22]): 165%; Activity (Mus musculus [23]): 0.1 g; T/C (P388 [24]): 125%; Activity (Mus musculus [25]): 0.3 g; inhibition (Tubulin (Homo sapiens)): Active; Activity (Mus musculus [26]): 0.4 g; Activity (Mus musculus [27]): -0.9 g; Activity (Mus musculus [28]): Non-toxic; Activity (Mus musculus [29]): Non-toxic; Activity (Mus musculus [30]): 0 g |
